Experimental data taken from ChEMBL document CHEMBL1124606, “Benzo- and pyrido-1,4-oxazepin-5-ones and -thiones: synthesis and structure-activity relationships of a new series of H1 antihistamines” (1989).

What was measured:
Cavia porcellus [1] = assay: Histamine induced lethality, at 60-min pretreatment time when 3 mg/kg compound was administered perorally in guinea pigs; format: functional; conditions: route oral
Cavia porcellus [2] = assay: Histamine induced lethality, at 60-min pretreatment time when 1 mg/kg compound was administered perorally in guinea pigs; format: functional; conditions: route oral
Cavia porcellus [3] = assay: Histamine induced lethality, at 60-min pretreatment time when 0.3 mg/kg compound was administered perorally in guinea pigs; format: functional; conditions: route oral
Cavia porcellus [4] = assay: Histamine induced lethality, at 30-min pretreatment time when 30 mg/kg compound was administered intra peritoneally in guinea pigs; format: functional
[5] = target: Histamine H1 receptor (Cavia porcellus) (UniProt P31389); assay: Histamine induced lethality, at 30-min pretreatment time of 3 mg/kg i.p. in guinea pigs.; format: functional, organism-based; parameters: dose 3 mg/kg; conditions: at 3 mg/kg
Histamine H1 receptor (Cavia porcellus), sequence (P31389 whole entry): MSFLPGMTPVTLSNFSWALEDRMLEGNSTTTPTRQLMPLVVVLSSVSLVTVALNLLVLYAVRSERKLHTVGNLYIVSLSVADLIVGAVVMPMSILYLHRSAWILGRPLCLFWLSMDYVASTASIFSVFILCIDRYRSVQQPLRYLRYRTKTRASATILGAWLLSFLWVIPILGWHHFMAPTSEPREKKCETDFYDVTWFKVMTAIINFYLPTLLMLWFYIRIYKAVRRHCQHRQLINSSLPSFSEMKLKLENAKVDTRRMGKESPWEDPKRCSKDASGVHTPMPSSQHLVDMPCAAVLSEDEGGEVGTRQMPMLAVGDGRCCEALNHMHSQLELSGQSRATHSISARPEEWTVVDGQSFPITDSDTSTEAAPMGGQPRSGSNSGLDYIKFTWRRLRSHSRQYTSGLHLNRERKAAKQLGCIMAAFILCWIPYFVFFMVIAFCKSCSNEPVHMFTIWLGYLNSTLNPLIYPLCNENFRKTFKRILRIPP

Cavia porcellus [6] = organism: Cavia porcellus; assay: Effective dose that protects guinea pigs against histamine induced lethality at 6 hours pretreatment time; format: functional
Method in brief: (§1)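 Survival at 24 h after challenge was scored as protection. Groups of 5–10 animals per treatment; ED50 was calculated by the Litchfield–Wilcoxon method or by computer probit analysis.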

Felis catus [7] = assay: The compound dose required for 50% block of H1 histamine activity, when administarted intra venously in cats; format: functional
Method in brief: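 Cats given test compound iv (0.001-20 mg/kg), with blood pressure recorded continuously. Histamine 0.5 μg/kg iv was given to induce hypotension, before and 5, 10 and 20 min after each dose. The antihistaminic dose was the one inhibiting the histamine response by >50%. Values are mean ± SD over the number of experiments per compound.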

Felis catus [8] = assay: The compound dose required to elicit marked cortical slowing and spindling, when administarted intra venously in cats; format: functional
Method in brief: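 Cats given test compound iv (0.001-20 mg/kg), with spontaneous EEG inspected after each dose for cortical slowing, synchrony and spindle-type activity. The sedative dose was the one producing marked slowing and spindling (synchrony). Values are mean ± SD over the number of experiments per compound.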

Cavia porcellus [9] = organism: Cavia porcellus; assay: Effective dose that protects guinea pigs against histamine induced lethality, at 1 hour pretreatment time; format: functional; method in brief: as §1
[10] = target: Histamine H1 receptor (Cavia porcellus) (UniProt P31389); assay: Histamine induced lethality, at 60-min pretreatment time of 0.1 mg/kg p.o. in guinea pigs.; format: functional, organism-based; parameters: dose 0.1 mg/kg; conditions: at 0.1 mg/kg
Cavia porcellus [11] = assay: Histamine induced lethality, at 60-min pretreatment time when 30 mg/kg compound was administered perorally in guinea pigs; format: functional; conditions: route oral

Compound `CN(CCC1CN(C)C(=S)c2cc(Br)cnc2O1)Cc1ccccc1` (stereo not drawn) has a survival at 3 mg/kg (Cavia porcellus [1]) of 100% and a survival at 1 mg/kg (Cavia porcellus [2]) of 0%.

`COc1ccc(CN(C)CCC2CN(C)C(=S)c3cccnc3O2)cc1` (stereo not drawn) was tested, and the survival at 3 mg/kg (Cavia porcellus [1]) was 67% and the survival at 1 mg/kg (Cavia porcellus [2]) was 0%.

Compound `CN(C)CCC1CN(C)C(=S)c2cc(F)ccc2O1` (stereo not drawn) has a survival at 3 mg/kg (Cavia porcellus [1]) of 100%, a survival at 0.3 mg/kg (Cavia porcellus [3]) of 0% and a survival at 1 mg/kg (Cavia porcellus [2]) of 20%.

In the case of `CN(C)CC1CN(C)C(=S)c2cccnc2O1` (stereo not drawn), the survival at 30 mg/kg (Cavia porcellus [4]) was 0%.

`CC(CN(C)C)C1CN(C)C(=S)c2cccnc2O1` (stereo not drawn) gave a survival at 30 mg/kg (Cavia porcellus [4]) of 100% and a Survival [5] of 0%.

`CN(C)CCC1CNC(=O)c2cccnc2O1` (stereo not drawn) was tested, and the survival at 3 mg/kg (Cavia porcellus [1]) was 67% and the survival at 1 mg/kg (Cavia porcellus [2]) was 0%.

With `CN(C)CCOC(c1ccccc1)c1ccccc1` [DIPHENHYDRAMINE] the survival at 3 mg/kg (Cavia porcellus [1]) was 67%, the ED50 (Cavia porcellus [6]) was 38 mg/kg and the Dose (Felis catus [7]) was 0.75 mg/kg. For the same compound, the Dose (Felis catus [8]) was 0.6 mg/kg, the survival at 1 mg/kg (Cavia porcellus [2]) was 33% and the ED50 (Cavia porcellus [9]) was 2.8 mg/kg.

For `CCN(CC)CCC1CN(C)C(=S)c2cc(Cl)cnc2O1` (stereo not drawn), the survival at 3 mg/kg (Cavia porcellus [1]) was 100%, the survival at 0.3 mg/kg (Cavia porcellus [3]) was 20% and the ED50 (Cavia porcellus [9]) was 0.39 mg/kg.

Work on `CN(C)CCC1(C)CN(C)C(=S)c2cccnc2O1` (stereo not drawn) yielded an ED50 (Cavia porcellus [6]) of 6 mg/kg, a survival at 0.3 mg/kg (Cavia porcellus [3]) of 67% and a Survival [10] of 40%. It also gave a survival at 1 mg/kg (Cavia porcellus [2]) of 100% and an ED50 (Cavia porcellus [9]) of 0.12 mg/kg.

For `CN(C)CCC1CN(C)C(=O)c2cccnc2O1` (stereo not drawn), the survival at 3 mg/kg (Cavia porcellus [1]) was 100%, the survival at 1 mg/kg (Cavia porcellus [2]) was 20% and the ED50 (Cavia porcellus [9]) was 1.05 mg/kg.

`CN(C)CCC1CN(C)C(=O)c2c(cncc2N(C)C)O1` (stereo not drawn) was tested, and the survival at 30 mg/kg (Cavia porcellus [4]) was 0%.

For `CN1CC(CCN2CCC2)Oc2ncc(Br)cc2C1=S` (stereo not drawn), the survival at 3 mg/kg (Cavia porcellus [1]) was 100%, the ED50 (Cavia porcellus [6]) was 0.1 mg/kg and the Survival [10] was 60%. The survival at 1 mg/kg (Cavia porcellus [2]) was 60% and the ED50 (Cavia porcellus [9]) was 0.09 mg/kg.

`CN1CC(CCN2CCC2)Oc2ccc(C(F)(F)F)cc2C1=S` (stereo not drawn) gave a survival at 3 mg/kg (Cavia porcellus [1]) of 33% and a survival at 30 mg/kg (Cavia porcellus [11]) of 100%.

`CN(CCC1CN(C)C(=S)c2cccnc2O1)Cc1ccc(C(C)(C)C)cc1` (stereo not drawn) gave a survival at 3 mg/kg (Cavia porcellus [1]) of 100%, a survival at 0.3 mg/kg (Cavia porcellus [3]) of 0% and a survival at 1 mg/kg (Cavia porcellus [2]) of 40%.

Work on `Cc1nc2c(cc1Cl)C(=S)N(C)CC(CCN1CCC1)O2` (stereo not drawn) yielded a survival at 0.3 mg/kg (Cavia porcellus [3]) of 67% and a Survival [10] of 67%.

For `CN(C)CCC1CN=C(S)c2cccnc2O1` (stereo not drawn), the survival at 3 mg/kg (Cavia porcellus [1]) was 100%, the survival at 0.3 mg/kg (Cavia porcellus [3]) was 0% and the survival at 1 mg/kg (Cavia porcellus [2]) was 33%.

Work on `CN(C)CCCC1CN(C)C(=O)c2cccnc2O1` (stereo not drawn) yielded a survival at 30 mg/kg (Cavia porcellus [4]) of 100% and a Survival [5] of 0%.

With `CN1CCN(CCC2CN(C)C(=S)c3cccnc3O2)CC1` (stereo not drawn) the survival at 30 mg/kg (Cavia porcellus [4]) was 100% and the Survival [5] was 0%.

Compound `CN1CC(CCCN)Oc2ncccc2C1=O` (stereo not drawn) has a survival at 30 mg/kg (Cavia porcellus [4]) of 100% and a Survival [5] of 0%.

Compound `CN(CCC1CN(C)C(=S)c2cc(Cl)cnc2O1)Cc1ccccc1` (stereo not drawn) has a survival at 3 mg/kg (Cavia porcellus [1]) of 100%, a survival at 0.3 mg/kg (Cavia porcellus [3]) of 60% and an ED50 (Cavia porcellus [9]) of 0.9 mg/kg.

For `CN1CC(CCNC2CCC2)Oc2ncccc2C1=S` (stereo not drawn), the survival at 30 mg/kg (Cavia porcellus [4]) was 0%.

`S=C1c2ccccc2OC(CCN2CCOCC2)CN1Cc1ccccc1` (stereo not drawn) showed a survival at 30 mg/kg (Cavia porcellus [4]) of 0%.

For `CN1CC(CCN2CC=CC2)Oc2ncccc2C1=S` (stereo not drawn), the survival at 3 mg/kg (Cavia porcellus [1]) was 100% and the survival at 1 mg/kg (Cavia porcellus [2]) was 0%.

`CN1CC(CCN(Cc2ccccc2)Cc2ccccc2)Oc2ncccc2C1=S` (stereo not drawn) was tested, and the survival at 30 mg/kg (Cavia porcellus [4]) was 0%.

For `COc1ccc(CCN2CCC(Nc3nc4ccccc4n3Cc3ccc(F)cc3)CC2)cc1` [ASTEMIZOLE], the Dose (Felis catus [7]) was 0.43 mg/kg and the Dose (Felis catus [8]) was 8 mg/kg.

In the case of `CN(C)CCC1CN(C)C(=S)c2ccc(Cl)cc2O1` (stereo not drawn), the survival at 3 mg/kg (Cavia porcellus [1]) was 100%, the survival at 0.3 mg/kg (Cavia porcellus [3]) was 0% and the survival at 1 mg/kg (Cavia porcellus [2]) was 0%. It also gave a survival at 30 mg/kg (Cavia porcellus [11]) of 100%.

With `CN(C)CCC1CN(C)C(=O)c2cc(Cl)cnc2O1` (stereo not drawn) the ED50 (Cavia porcellus [6]) was 28 mg/kg, the survival at 0.3 mg/kg (Cavia porcellus [3]) was 33% and the survival at 1 mg/kg (Cavia porcellus [2]) was 100%. It also gave an ED50 (Cavia porcellus [9]) of 0.3 mg/kg.

`CCN1CC(CCN(C)C)N(C)c2ccccc2C1=O` (stereo not drawn) gave a survival at 30 mg/kg (Cavia porcellus [4]) of 0%.

Work on `CN(C)CCC1CN(C)C(=O)c2cc(Cl)ccc2O1` (stereo not drawn) yielded a survival at 3 mg/kg (Cavia porcellus [1]) of 40%, a survival at 0.3 mg/kg (Cavia porcellus [3]) of 0% and a survival at 1 mg/kg (Cavia porcellus [2]) of 33%.

Compound `Cc1ccc2c(n1)OC(CCN(C)C)CN(C)C2=S` (stereo not drawn) has an ED50 (Cavia porcellus [6]) greater than 2 mg/kg, a survival at 0.3 mg/kg (Cavia porcellus [3]) of 100% and a Survival [10] of 80%. For the same compound, the ED50 (Cavia porcellus [9]) was 0.06 mg/kg.

With `CN1CC(CCn2ccnc2)Oc2ncccc2C1=S` (stereo not drawn) the survival at 30 mg/kg (Cavia porcellus [4]) was 100% and the Survival [5] was 0%.

`CN1CC(CCN2CCOCC2)Oc2ccccc2C1=S` (stereo not drawn) showed a survival at 30 mg/kg (Cavia porcellus [4]) of 50%.

`CN(C)CCC1CN(C)C(=S)c2cc(-c3ccccc3)cnc2O1` (stereo not drawn) gave a survival at 3 mg/kg (Cavia porcellus [1]) of 100%, a survival at 0.3 mg/kg (Cavia porcellus [3]) of 0% and a survival at 1 mg/kg (Cavia porcellus [2]) of 100%.

`CN1CC(CCNC2CC2)Oc2ncccc2C1=S` (stereo not drawn) gave a survival at 30 mg/kg (Cavia porcellus [4]) of 0%.

Work on `CN(C)CCC1(C)CN(C)C(=O)c2cccnc2O1` (stereo not drawn) yielded a survival at 3 mg/kg (Cavia porcellus [1]) of 67%, a survival at 0.3 mg/kg (Cavia porcellus [3]) of 67% and an ED50 (Cavia porcellus [9]) of 0.45 mg/kg.

For `CN(CCC1CN(C)C(=S)c2cccnc2O1)Cc1ccccc1` (stereo not drawn), the survival at 3 mg/kg (Cavia porcellus [1]) was 100% and the survival at 1 mg/kg (Cavia porcellus [2]) was 0%.

Work on `CN(C)CCC1CN(C)C(=O)c2cnc3ccccc3c2O1` (stereo not drawn) yielded a survival at 30 mg/kg (Cavia porcellus [4]) of 33%.

`CN1CC(CCCN)Oc2ncccc2C1=S` (stereo not drawn) was tested, and the survival at 30 mg/kg (Cavia porcellus [4]) was 67%.

For `CCOC(=O)N1CCC(=C2c3ccc(Cl)cc3CCc3cccnc32)CC1` [LORATADINE], the Dose (Felis catus [7]) was 0.43 mg/kg and the Dose (Felis catus [8]) was 20 mg/kg.
